Reference: ChEMBL document CHEMBL3745597, “Fragment-Based Discovery of Subtype-Selective Adenosine Receptor Ligands from Homology Models” (J Med Chem, 2015)
The source made the active and inactive calls. The rule behind the calls is not given here.

Legend:
[1] = biological target: T1, Adenosine receptor A2a (Homo sapiens, UniProt P29274); test: Displacement of [3H]-ZM241385 from human adenosine A2A receptor expressed in HeLa cells at 10 uM; type: cell-based
Summary of the method: (§1)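 Human A2AAR expressed in transfected HeLa cells, with [3H]-ZM241385 as radioligand. Percent inhibition was measured at a single 10 µM concentration. Ki was determined only where displacement exceeded 50% at 10 µM.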

[2] = biological target: Adenosine receptors; A1 & A3 (Homo sapiens) (UniProt P30542+P0DMS8); test: Selectivity ratio of Ki for human adenosine A1 receptor expressed in CHO cells to Ki for human adenosine A3 receptor expressed in CHO CRE-SPAP cells; type: functional, cell-based
Summary of the method: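 Ratio of Ki at A1AR to Ki at A3AR. Both Ki values come from the live-cell CA200645 competition assay (25 nM tracer, 1 h, 37°C), with Cheng-Prusoff correction using KD 17.0 nM (A1) and 3.11 nM (A3).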

[3] = biological target: T2, Adenosine receptor A3 (Homo sapiens, UniProt P0DMS8); test: Displacement of CA200645 from human adenosine A3 receptor expressed in CHO CRE-SPAP cells incubated for 1 hr by fluorescence analysis; type: cell-based
Summary of the method: (§2)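 Live confluent CHO cells expressing A1AR or A3AR were washed into HEPES-buffered saline, pH 7.4. Increasing concentrations of competitor were added with 25 nM fluorescent xanthine ligand CA200645 and incubated 1 h at 37°C, then imaged for total intensity. IC50 was converted to Ki by Cheng-Prusoff using ligand KD 17.0 nM (A1) or 3.11 nM (A3). Values are mean of n experiments run in duplicate.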

[4] = biological target: T3, Adenosine receptor A1 (Homo sapiens, UniProt P30542); test: Displacement of CA200645 from human adenosine A1 receptor expressed in CHO cells incubated for 1 hr by fluorescence analysis; type: cell-based; summary of the method: as §2
T3 sequence (P30542 whole entry): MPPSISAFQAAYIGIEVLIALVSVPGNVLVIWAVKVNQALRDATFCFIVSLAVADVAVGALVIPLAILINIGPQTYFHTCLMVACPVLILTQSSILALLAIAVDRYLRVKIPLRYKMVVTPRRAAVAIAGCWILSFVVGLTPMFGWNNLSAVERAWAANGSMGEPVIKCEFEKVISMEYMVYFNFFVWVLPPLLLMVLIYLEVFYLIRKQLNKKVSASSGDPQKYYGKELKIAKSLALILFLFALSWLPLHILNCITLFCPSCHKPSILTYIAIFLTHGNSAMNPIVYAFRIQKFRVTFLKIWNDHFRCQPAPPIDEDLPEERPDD

[5] = system: HeLa; test: Selectivity ratio of Ki for human adenosine A2A receptor expressed in HeLa cells to Ki for human adenosine A3 receptor expressed in CHO CRE-SPAP cells; type: cell-based
[6] = biological target: T1, Adenosine receptor A2a; test: Displacement of [3H]-ZM241385 from human adenosine A2A receptor expressed in HeLa cells; type: cell-based; summary of the method: as §1
[7] = biological target: T2, Adenosine receptor A3; test: Competitive antagonist activity at YFP linked human adenosine A3 receptor expressed in CHO CRE-SPAP cells assessed as inhibition of NECA-induced receptor internalization preincubated for 30 mins followed by addition of NECA measured after 60 mins by H33342 staining-based fluorescence analysis; type: cell-based
Summary of the method: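 Cells stably expressing YFP-tagged A3AR, serum-free DMEM/F12 with 2 mM L-glutamine, preincubated 30 min at 37°C with a fixed 10 µM antagonist or with medium only. Rising NECA concentrations were then added for 60 min. Cells were fixed in 3% paraformaldehyde, nuclei stained with H33342 and imaged confocally. Read-out was YFP granule count per cell. Antagonist KD came from the Gaddum dose-ratio equation, n=5 run in triplicate.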

T1 sequence (P29274 whole entry): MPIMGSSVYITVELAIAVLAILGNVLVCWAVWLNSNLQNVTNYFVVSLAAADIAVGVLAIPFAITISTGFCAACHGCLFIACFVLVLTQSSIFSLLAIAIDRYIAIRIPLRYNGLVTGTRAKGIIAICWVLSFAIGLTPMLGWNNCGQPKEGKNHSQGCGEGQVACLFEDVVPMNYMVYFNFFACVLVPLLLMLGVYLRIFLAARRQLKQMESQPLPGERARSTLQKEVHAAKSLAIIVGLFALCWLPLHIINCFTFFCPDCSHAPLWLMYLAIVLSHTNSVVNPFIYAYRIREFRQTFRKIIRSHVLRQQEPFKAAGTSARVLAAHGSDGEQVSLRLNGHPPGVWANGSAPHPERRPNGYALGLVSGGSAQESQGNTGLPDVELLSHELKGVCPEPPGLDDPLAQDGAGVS
T2 sequence (P0DMS8 whole entry, looked up): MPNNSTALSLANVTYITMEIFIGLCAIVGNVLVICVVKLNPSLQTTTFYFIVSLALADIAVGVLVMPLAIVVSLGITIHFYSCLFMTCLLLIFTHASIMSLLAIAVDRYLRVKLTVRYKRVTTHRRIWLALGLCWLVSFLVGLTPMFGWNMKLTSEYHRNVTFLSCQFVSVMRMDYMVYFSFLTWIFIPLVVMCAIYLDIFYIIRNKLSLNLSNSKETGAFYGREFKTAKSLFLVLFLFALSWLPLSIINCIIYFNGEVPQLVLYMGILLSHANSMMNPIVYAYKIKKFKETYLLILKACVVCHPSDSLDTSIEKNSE

Activity [1]	Ratio Ki [2]	Ki ([3]; read-out: Ki)	Ki ([3]; read-out: pKi (converted))	Ki [4]	Ki [6]	Kd [7]	pKi ([4]; cho)	Structure (SMILES)	Ratio Ki [5]
	14		2 µM	22.9 µM				CCc1cc2c(O)nc(-c3ccncc3)nc2s1	
inactive	102		0.55 µM	56.2 µM		0.741 µM		CCc1cc2c(=O)[nH]c(-c3ccoc3)nc2s1	
	70		1.82 µM	61.7 µM				CCc1cc2c(=O)[nH]c(C3CC3)nc2s1	
	6		13.5 µM	75.9 µM				CCc1cc2c(O)ncnc2s1	
inactive	> 38		2.29 µM				> 4	CCc1cc2c(O)nc(N3CCCC3)nc2s1	

More lines, now with the values behind:

Structure (SMILES)	Activity [1]	Ratio Ki [2]	Ki ([3]; read-out: Ki)	Ki ([3]; read-out: pKi (converted))	Ki [4]	Ki [6]	Kd [7]	pKi ([4]; cho)	Ratio Ki [5]
O=C(Nc1nc(C2CC2)cs1)c1ccoc1	inactive	29	0.12 µM	0.105 µM	2.95 µM				
O=C(Nc1nc(C2CC2)cs1)c1cc2ccccc2s1		101	0.04 µM	0.0339 µM	3.72 µM	2.9 µM	0.741 µM		72
O=C(Nc1nc2c(s1)CCC2)c1cc2ccccc2s1		5		0.38 µM	2.82 µM				
CSc1sc(NC(=O)C=C(C)C)nc1C		24		2.19 µM	29.5 µM				
O=c1[nH]c(-c2ccco2)nc2scc(-c3ccco3)c12		2		0.138 µM	0.347 µM				
Cc1sc2nc(-c3ccoc3)[nH]c(=O)c2c1C		4		0.398 µM	1.95 µM				
O=C(Nc1nc2ccccc2s1)c1cc2ccccc2s1		16		0.331 µM	6.17 µM				
O=C(Nc1ccc2[nH]ncc2c1)c1ccc[nH]1		1.2		2.4 µM	3.16 µM				
COc1cccc2sc(NC(=O)c3cc4ccccc4s3)nc12		34	0.12 µM	0.11 µM	3.09 µM				
CC(C)(C)C(=O)Nc1nc(C2CC2)cs1		2		4.9 µM	12.3 µM				
